Here are results for 31 compounds from ChEMBL document CHEMBL4321879, “Novel Class of Colony-Stimulating Factor 1 Receptor Kinase Inhibitors Based on an o-Aminopyridyl Alkynyl Scaffold as Potential Treatment for Inflammatory Disorders” (J Med Chem, 2020).

pIC50: −log10 of the molar value. Bounds are passed on as bounds.

Sequence of Fibroblast growth factor receptor 3 (P22607 whole entry, the tested form may be a part): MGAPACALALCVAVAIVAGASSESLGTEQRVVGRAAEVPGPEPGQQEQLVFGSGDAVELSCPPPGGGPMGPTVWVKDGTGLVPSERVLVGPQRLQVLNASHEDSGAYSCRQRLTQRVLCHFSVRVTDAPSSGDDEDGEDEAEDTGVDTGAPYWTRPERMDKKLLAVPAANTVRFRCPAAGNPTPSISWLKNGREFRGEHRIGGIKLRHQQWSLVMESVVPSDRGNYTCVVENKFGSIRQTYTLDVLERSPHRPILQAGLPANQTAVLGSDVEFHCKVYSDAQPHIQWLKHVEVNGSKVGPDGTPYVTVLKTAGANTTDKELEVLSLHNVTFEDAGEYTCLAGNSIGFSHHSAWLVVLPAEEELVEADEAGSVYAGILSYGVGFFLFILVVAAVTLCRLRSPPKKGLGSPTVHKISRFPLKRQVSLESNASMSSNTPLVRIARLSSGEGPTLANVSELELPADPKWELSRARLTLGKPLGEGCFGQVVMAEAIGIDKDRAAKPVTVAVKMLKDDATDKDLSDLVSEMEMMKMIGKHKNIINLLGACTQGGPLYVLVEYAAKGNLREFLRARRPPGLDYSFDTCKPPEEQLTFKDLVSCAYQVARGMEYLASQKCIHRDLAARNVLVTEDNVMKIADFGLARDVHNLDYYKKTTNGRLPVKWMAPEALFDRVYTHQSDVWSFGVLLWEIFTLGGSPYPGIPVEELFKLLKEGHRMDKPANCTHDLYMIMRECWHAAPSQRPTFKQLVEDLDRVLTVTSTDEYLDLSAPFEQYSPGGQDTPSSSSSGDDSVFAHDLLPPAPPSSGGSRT
Sequence of Fibroblast growth factor receptor 2 (P21802 whole entry, the tested form may be a part): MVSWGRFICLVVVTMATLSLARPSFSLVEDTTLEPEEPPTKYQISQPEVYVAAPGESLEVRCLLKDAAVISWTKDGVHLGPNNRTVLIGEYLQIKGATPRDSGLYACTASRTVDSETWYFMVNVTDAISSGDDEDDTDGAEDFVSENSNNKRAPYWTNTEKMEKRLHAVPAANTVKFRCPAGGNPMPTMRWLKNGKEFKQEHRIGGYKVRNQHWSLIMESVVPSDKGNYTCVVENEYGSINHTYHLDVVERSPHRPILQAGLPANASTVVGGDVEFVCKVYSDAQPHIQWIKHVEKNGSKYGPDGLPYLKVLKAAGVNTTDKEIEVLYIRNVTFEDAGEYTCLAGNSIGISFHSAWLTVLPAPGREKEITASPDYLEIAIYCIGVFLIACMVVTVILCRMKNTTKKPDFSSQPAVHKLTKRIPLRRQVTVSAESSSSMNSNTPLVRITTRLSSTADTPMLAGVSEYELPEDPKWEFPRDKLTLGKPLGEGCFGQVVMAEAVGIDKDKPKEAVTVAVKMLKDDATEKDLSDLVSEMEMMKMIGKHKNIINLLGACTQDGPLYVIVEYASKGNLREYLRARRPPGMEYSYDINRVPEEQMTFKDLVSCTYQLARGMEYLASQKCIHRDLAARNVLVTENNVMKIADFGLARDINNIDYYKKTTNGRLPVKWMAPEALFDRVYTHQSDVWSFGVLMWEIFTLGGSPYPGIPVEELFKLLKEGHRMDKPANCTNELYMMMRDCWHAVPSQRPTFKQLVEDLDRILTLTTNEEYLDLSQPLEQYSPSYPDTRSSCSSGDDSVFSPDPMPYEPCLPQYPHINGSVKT

One series deals with Macrophage colony-stimulating factor 1 receptor (Homo sapiens, UniProt P07333). The series is described as follows: Inhibition of recombinant CSF1R (unknown origin) using poly (Glu, Tyr)4:1 as substrate measured after 1 hr by ELISA.
Sequence of Macrophage colony-stimulating factor 1 receptor (P07333 whole entry): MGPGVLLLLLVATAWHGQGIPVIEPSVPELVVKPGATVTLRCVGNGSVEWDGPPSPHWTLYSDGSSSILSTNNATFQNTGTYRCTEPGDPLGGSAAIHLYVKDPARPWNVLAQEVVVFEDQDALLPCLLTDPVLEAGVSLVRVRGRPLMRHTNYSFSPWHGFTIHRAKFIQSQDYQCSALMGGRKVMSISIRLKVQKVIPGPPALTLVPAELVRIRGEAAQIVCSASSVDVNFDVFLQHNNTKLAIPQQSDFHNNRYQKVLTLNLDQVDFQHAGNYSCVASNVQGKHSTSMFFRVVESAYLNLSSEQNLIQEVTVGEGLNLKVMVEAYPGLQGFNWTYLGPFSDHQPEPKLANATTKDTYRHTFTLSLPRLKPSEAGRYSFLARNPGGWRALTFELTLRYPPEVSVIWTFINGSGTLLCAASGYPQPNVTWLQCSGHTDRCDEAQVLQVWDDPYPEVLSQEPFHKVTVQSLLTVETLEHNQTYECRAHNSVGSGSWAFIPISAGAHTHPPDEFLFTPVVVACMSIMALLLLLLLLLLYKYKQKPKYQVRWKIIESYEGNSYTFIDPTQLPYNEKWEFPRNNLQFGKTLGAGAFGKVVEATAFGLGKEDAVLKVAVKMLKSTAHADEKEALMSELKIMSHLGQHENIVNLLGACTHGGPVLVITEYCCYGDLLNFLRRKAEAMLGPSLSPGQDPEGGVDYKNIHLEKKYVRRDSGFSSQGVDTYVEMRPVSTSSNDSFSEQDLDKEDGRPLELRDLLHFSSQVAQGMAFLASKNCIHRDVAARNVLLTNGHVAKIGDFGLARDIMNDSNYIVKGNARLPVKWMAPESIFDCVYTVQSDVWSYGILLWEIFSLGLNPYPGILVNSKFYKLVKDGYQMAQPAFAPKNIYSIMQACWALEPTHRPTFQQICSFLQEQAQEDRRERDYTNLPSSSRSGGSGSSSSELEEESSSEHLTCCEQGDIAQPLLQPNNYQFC
Settings: not given
`COc1cc(NC(=O)c2ccc(C(F)(F)F)c(C#Cc3cc(-c4cnn(C)c4)cnc3N)c2)cc(OC)c1`: the negative-log IC50 (pIC50) (commonly the IC50 on a negative log10 scale, so that one unit is a factor of ten) was under 6.00. Same read-out and setting: to `COc1cc(NC(=O)c2ccc(OC)c(C#Cc3cc(-c4cnn(C)c4)cnc3N)c2)cc(OC)c1` belongs 6.58. With `COc1cc(NC(=O)c2ccc(C)c(C#Cc3cc(-c4cnn(C)c4)cnc3N)c2)cc(OC)c1`, the pIC50 is 8.59.

For the compound `COc1cc(NC(=O)c2cccc(C#Cc3cc(-c4cnn(C)c4)cnc3N)c2)cc(OC)c1`, the negative-log IC50 (pIC50) was 7.79. As for `Cc1ccc(C(=O)Nc2ccc(Cl)cc2Cl)cc1C#Cc1cc(-c2cnn(C)c2)cnc1N`, the pIC50 was 8.23. As to `COc1cc(NC(=O)c2ccc(C)c(C#Cc3cccnc3N)c2)cc(OC)c1`, the pIC50 is 7.55. With `Cc1ccc(C(=O)Nc2cccc(C(F)(F)F)c2)cc1C#Cc1cc(-c2cnn(C)c2)cnc1N`, the pIC50 is 8.62. Same read-out and setting: to `COc1cc(NC(=O)c2ccc(C)c(C#Cc3cncc4ccccc34)c2)cc(OC)c1` belongs 7.63; to `CNC(=O)c1cnc(N)c(C#Cc2cc(C(=O)Nc3cc(OC)cc(OC)c3)ccc2C)c1`, 8.09; to `COc1cc(NC(=O)c2ccc(Cl)c(C#Cc3cc(-c4cnn(C)c4)cnc3N)c2)cc(OC)c1`, 8.19. Same read-out and setting: with `COc1cc(NC(=O)c2ccc(C)c(C#Cc3cc(Cl)cnc3N)c2)cc(OC)c1` the figure was 7.78. The same measure, in the same setting: with `Cc1ccc(C(=O)Nc2ccc(CN3CCN(C)CC3)c(C(F)(F)F)c2)cc1C#Cc1cncc2ccccc12` the figure was 7.34; with `COc1cc(NC(=O)c2ccc(F)c(C#Cc3cc(-c4cnn(C)c4)cnc3N)c2)cc(OC)c1`, 6.80; with `COc1cc(NC(=O)c2ccc(C)c(C#Cc3cccnc3)c2)cc(OC)c1`, 6.66. On to `COc1cc(NC(=O)c2ccc(C)c(C#Cc3cnc4cccnn34)c2)cc(OC)c1`, for which the pIC50 was 7.60.

With `COc1ccccc1NC(=O)c1ccc(C)c(C#Cc2cc(-c3cnn(C)c3)cnc2N)c1`, the pIC50 is 7.69.

As for `COc1ccc(NC(=O)c2ccc(C)c(C#Cc3cc(-c4cnn(C)c4)cnc3N)c2)cc1`, the pIC50 was 8.85. On the same count and under the same terms, with `Cc1ccc(CNc2ccc(Cl)cc2)cc1C#Cc1cc(-c2cnn(C)c2)cnc1N` the figure was under 6.00; with `Cc1ccc(C(=O)Nc2ccc(Cl)c(Cl)c2)cc1C#Cc1cc(-c2cnn(C)c2)cnc1N`, 7.97; with `Cc1ccc(C(=O)Nc2ccc(C(F)(F)F)cc2)cc1C#Cc1cc(-c2cnn(C)c2)cnc1N`, 8.52. The same measure, in the same setting: to `Cc1ccc(NC(=O)c2ccc(Cl)cc2)cc1C#Cc1cc(-c2cnn(C)c2)cnc1N` belongs 8.14; to `Cc1cc(C(=O)Nc2ccc(Cl)cc2)ccc1C#Cc1cc(-c2cnn(C)c2)cnc1N`, under 6.00; to `Cc1ccc(C(=O)N(C)c2ccc(Cl)cc2)cc1C#Cc1cc(-c2cnn(C)c2)cnc1N`, under 6.00. Same read-out and setting: to `COc1cccc(NC(=O)c2ccc(C)c(C#Cc3cc(-c4cnn(C)c4)cnc3N)c2)c1` belongs 8.85; to `COC(=O)c1cnc(N)c(C#Cc2cc(C(=O)Nc3cc(OC)cc(OC)c3)ccc2C)c1`, 8.26.

For `Cc1ccc(C(=O)Nc2cccc(Cl)c2)cc1C#Cc1cc(-c2cnn(C)c2)cnc1N`, the pIC50 is 8.89. On the same count and under the same terms, to `Cc1ccc(C(=O)Nc2ccccc2)cc1C#Cc1cc(-c2cnn(C)c2)cnc1N` belongs 8.19; to `COc1cc(NC(=O)c2ccc(C)c(C#Cc3cc(C(N)=O)cnc3N)c2)cc(OC)c1`, 8.46.

For `Cc1ccc(C(=O)Nc2ccccc2Cl)cc1C#Cc1cc(-c2cnn(C)c2)cnc1N`, the pIC50 is 6.50. Consider `COc1cc(NC(=O)c2ccc(C(C)C)c(C#Cc3cc(-c4cnn(C)c4)cnc3N)c2)cc(OC)c1`, for which the pIC50 is under 6.00.

For a further series, the target named is Fibroblast growth factor receptor 1 (Homo sapiens, UniProt P11362). The series is described as follows: Inhibition of recombinant human N-terminal GST-tagged FGFR1 (456 to 765 residues) expressed in baculovirus infected Sf21 insect cells using poly (Glu, Tyr)4:1 as substrate measured after 1 hr by ELISA.
Sequence of Fibroblast growth factor receptor 1 (P11362 whole entry, the tested form may be a part): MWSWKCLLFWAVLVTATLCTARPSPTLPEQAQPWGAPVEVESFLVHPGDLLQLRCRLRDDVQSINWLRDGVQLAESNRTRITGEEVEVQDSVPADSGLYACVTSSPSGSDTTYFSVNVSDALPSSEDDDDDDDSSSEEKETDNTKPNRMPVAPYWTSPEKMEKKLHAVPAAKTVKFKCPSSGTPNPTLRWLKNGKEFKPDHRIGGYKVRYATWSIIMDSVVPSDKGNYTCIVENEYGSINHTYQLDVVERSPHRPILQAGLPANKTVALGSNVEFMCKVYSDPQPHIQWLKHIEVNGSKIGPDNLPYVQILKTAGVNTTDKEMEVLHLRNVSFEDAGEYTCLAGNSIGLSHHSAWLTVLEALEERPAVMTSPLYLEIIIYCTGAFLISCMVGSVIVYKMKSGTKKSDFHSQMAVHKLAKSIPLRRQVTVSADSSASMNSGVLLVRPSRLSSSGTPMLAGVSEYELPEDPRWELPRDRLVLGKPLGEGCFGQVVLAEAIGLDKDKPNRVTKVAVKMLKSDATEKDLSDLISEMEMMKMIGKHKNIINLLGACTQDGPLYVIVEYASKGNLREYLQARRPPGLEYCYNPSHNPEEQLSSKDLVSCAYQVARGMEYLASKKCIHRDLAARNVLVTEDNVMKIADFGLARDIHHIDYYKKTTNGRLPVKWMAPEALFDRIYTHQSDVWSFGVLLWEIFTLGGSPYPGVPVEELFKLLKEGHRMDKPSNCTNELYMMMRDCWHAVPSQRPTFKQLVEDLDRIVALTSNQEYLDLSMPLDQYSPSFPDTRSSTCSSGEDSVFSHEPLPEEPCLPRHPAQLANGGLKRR
Settings: not given
The essentials: (§1)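 Recombinant kinase was incubated with compound in reaction buffer containing 5 μM ATP, in wells precoated with poly(Glu,Tyr) 4:1, for 1 h at 37 °C. Phosphorylation was detected by ELISA.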
In general terms: In an ELISA, binding on a coated surface is turned into a signal by an enzyme label.
For `COc1cc(NC(=O)c2ccc(C)c(C#Cc3cncc4ccccc34)c2)cc(OC)c1`, the pIC50 was under 6.00.

The next series has as its target Fibroblast growth factor receptor 2 (Homo sapiens, UniProt P21802). The series is described as follows: Inhibition of recombinant human N-terminal His6-tagged FGFR2 (456 to 770 residues) expressed in baculovirus infected Sf21 insect cells using poly (Glu, Tyr)4:1 as substrate measured after 1 hr by ELISA.
Settings: not given
The essentials:
as §1
With `COc1cc(NC(=O)c2ccc(C)c(C#Cc3cncc4ccccc34)c2)cc(OC)c1`, the pIC50 was under 6.00.

A further series addresses Fibroblast growth factor receptor 3 (Homo sapiens, UniProt P22607). Briefly: Inhibition of recombinant human N-terminal His6-tagged FGFR3 (447 to 761 residues) expressed in baculovirus infected Sf21 insect cells using poly (Glu, Tyr)4:1 as substrate measured after 1 hr by ELISA.
Settings: not given
The essentials: as §1
Consider `COc1cc(NC(=O)c2ccc(C)c(C#Cc3cncc4ccccc34)c2)cc(OC)c1`, for which the pIC50 is under 6.00.

The next series deals with Fibroblast growth factor receptor 4 (Homo sapiens, UniProt P22455). Briefly: Inhibition of recombinant human N-terminal His6-tagged FGFR4 (442 to 755 residues) expressed in baculovirus infected Sf21 insect cells using poly (Glu, Tyr)4:1 as substrate measured after 1 hr by ELISA.
Sequence of Fibroblast growth factor receptor 4 (P22455 whole entry, the tested form may be a part): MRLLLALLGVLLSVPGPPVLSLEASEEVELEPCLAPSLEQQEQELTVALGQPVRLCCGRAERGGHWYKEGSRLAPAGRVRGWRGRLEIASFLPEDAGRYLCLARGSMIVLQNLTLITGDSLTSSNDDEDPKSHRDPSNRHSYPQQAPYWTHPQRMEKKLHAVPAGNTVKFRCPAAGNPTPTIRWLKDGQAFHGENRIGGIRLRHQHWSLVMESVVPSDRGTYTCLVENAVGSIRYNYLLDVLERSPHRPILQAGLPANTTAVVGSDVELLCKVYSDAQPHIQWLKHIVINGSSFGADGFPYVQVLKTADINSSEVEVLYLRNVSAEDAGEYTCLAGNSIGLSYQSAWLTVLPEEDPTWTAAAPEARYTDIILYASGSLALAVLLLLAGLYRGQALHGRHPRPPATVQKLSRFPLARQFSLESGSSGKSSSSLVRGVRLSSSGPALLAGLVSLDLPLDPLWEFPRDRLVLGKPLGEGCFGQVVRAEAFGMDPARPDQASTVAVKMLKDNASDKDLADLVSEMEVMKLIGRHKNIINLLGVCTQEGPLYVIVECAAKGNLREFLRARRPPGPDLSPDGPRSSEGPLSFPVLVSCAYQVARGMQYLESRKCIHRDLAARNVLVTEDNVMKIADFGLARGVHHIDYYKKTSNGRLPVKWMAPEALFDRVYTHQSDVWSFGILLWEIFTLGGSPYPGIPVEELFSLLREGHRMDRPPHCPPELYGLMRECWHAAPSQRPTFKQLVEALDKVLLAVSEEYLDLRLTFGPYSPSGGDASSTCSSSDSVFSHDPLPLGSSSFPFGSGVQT
Settings: not given
The essentials:
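ELISA kinase assay: recombinant kinase added to wells precoated with poly(Glu,Tyr)4:1 and incubated with compound in reaction buffer containing 5 μM ATP, 37 °C for 1 h; wells then washed before antibody detection.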
`COc1cc(NC(=O)c2ccc(C)c(C#Cc3cncc4ccccc34)c2)cc(OC)c1`: the pIC50 was under 6.00.

The test system of a further series is RAW264.7. The series is described as follows: Antiinflammatory activity in mouse RAW264.7 cells assessed as reduction in LPS-induced TNFalpha release measured after 24 hrs by ELISA. The series is classed as functional, cell-based. The settings on record: RAW264.7, 24 h. The essentials:
(§2)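 RAW264.7 cells in DMEM with 10% FBS and 0.125% DMSO were incubated with compound, then primed with LPS 1 μg/mL for 24 h. Supernatant TNF-α and IL-6 measured by mouse ELISA. IC50 from log(inhibitor) versus normalized response nonlinear fit.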
`FC(F)(F)c1ccc(CNc2ccc(Cc3c[nH]c4ncc(Cl)cc34)cn2)cn1` [PEXIDARTINIB]: the negative-log IC50 (pIC50) was 6.40.

A further series concerns RAW264.7. The series is described as follows: Antiinflammatory activity in mouse RAW264.7 cells assessed as reduction in LPS-induced IL6 release measured after 24 hrs by ELISA. The class given is functional, cell-based. The settings on record: RAW264.7, 24 h. In a few lines: as §2
On to `FC(F)(F)c1ccc(CNc2ccc(Cc3c[nH]c4ncc(Cl)cc34)cn2)cn1` [PEXIDARTINIB], for which the pIC50 is 6.37.

System in the next series: not listed separately
The series is described as follows: Cytotoxicity against mouse RAW264.7 cells assessed as reduction in cell viability measured after 24 hrs by CCK8 assay. The class given is cell-based.
Settings: not given
In a few lines: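 RAW264.7 cells were seeded in triplicate in DMEM and exposed to compound for 24 h. CCK-8 was added, incubated 1 h, and absorbance read at 450 nm with 570 nm reference. CC50 from log(inhibitor) versus normalized response nonlinear fit.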
Consider `FC(F)(F)c1ccc(CNc2ccc(Cc3c[nH]c4ncc(Cl)cc34)cn2)cn1` [PEXIDARTINIB], for which the CC50 (as a rule, the concentration giving 50% cytotoxicity) at 24 h was found to be 20500 nM.
